Data: ChEMBL document CHEMBL1800036, “A novel HDAC inhibitor with a hydroxy-pyrimidine scaffold” (Bioorg Med Chem Lett, 2011)

Legend:
Histone deacetylase 1 = Histone deacetylase 1 (Homo sapiens, UniProt Q13547); test: Inhibition of recombinant HDAC1 assessed as inhibition of fluorogenic aminocoumarin release from substrate by trypsin-coupled biochemical assay
Method in brief: (§1)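 Trypsin-coupled fluorogenic assay. Substrate is an acetylated lysine tripeptide amide-linked to aminocoumarin (AMC). HDAC deacetylation allows trypsin to release AMC, and the fluorescence increase is read. Compound was tested at various concentrations and normalized to a DMSO control. IC50 was derived by non-linear regression fit.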

Histone deacetylase 2 = Histone deacetylase 2 (Homo sapiens, UniProt Q92769); test: Inhibition of recombinant HDAC2 assessed as inhibition of fluorogenic aminocoumarin release from substrate by trypsin-coupled biochemical assay
Histone deacetylase 3 = Histone deacetylase 3 (Homo sapiens, UniProt O15379); test: Inhibition of recombinant HDAC3 assessed as inhibition of fluorogenic aminocoumarin release from substrate by trypsin-coupled biochemical assay; method in brief: as §1
Histone deacetylase 4 = Histone deacetylase 4 (Homo sapiens, UniProt P56524); test: Inhibition of recombinant HDAC4 assessed as inhibition of fluorogenic aminocoumarin release from substrate by trypsin-coupled biochemical assay; method in brief: as §1
Histone deacetylase 5 = Histone deacetylase 5 (Homo sapiens, UniProt Q9UQL6); test: Inhibition of recombinant HDAC5 assessed as inhibition of fluorogenic aminocoumarin release from substrate by trypsin-coupled biochemical assay; method in brief: as §1
[1] = target: T1, Protein deacetylase HDAC6 (Homo sapiens, UniProt Q9UBN7); test: Inhibition of recombinant HDAC6 assessed as inhibition of fluorogenic aminocoumarin release from substrate by trypsin-coupled biochemical assay; method in brief: as §1
T1 sequence (Q9UBN7 whole entry): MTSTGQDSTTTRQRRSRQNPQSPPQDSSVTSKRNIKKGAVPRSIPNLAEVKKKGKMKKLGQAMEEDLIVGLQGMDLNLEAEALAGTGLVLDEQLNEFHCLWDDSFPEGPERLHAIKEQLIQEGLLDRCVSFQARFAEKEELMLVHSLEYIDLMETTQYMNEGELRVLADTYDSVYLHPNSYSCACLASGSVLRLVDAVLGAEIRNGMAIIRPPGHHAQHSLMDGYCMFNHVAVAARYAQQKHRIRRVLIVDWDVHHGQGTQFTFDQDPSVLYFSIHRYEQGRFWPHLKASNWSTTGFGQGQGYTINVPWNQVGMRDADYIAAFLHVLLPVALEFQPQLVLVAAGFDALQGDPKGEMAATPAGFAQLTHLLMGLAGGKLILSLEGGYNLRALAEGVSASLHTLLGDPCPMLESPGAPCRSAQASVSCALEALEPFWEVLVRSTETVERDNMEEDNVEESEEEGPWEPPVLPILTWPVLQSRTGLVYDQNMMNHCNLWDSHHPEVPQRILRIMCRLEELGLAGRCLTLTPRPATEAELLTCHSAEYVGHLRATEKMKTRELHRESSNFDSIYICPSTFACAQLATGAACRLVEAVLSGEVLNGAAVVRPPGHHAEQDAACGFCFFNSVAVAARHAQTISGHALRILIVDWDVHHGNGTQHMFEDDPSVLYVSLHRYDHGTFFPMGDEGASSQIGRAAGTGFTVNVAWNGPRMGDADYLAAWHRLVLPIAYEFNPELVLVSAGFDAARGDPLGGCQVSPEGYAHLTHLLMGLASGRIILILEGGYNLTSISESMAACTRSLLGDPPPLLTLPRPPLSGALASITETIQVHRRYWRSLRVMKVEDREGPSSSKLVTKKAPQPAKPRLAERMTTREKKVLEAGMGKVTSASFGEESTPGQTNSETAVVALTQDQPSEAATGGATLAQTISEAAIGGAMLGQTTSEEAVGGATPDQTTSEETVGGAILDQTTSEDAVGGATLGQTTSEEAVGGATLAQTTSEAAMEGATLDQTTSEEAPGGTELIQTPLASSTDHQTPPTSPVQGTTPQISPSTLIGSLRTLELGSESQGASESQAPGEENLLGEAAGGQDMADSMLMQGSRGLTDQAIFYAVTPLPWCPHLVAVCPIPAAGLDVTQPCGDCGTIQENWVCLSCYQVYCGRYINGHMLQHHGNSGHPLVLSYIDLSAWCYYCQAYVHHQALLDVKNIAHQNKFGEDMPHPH

Histone deacetylase 7 = target: T2, Histone deacetylase 7 (Homo sapiens, UniProt Q8WUI4); test: Inhibition of recombinant HDAC7 assessed as inhibition of fluorogenic aminocoumarin release from substrate by trypsin-coupled biochemical assay
T2 sequence (Q8WUI4 whole entry): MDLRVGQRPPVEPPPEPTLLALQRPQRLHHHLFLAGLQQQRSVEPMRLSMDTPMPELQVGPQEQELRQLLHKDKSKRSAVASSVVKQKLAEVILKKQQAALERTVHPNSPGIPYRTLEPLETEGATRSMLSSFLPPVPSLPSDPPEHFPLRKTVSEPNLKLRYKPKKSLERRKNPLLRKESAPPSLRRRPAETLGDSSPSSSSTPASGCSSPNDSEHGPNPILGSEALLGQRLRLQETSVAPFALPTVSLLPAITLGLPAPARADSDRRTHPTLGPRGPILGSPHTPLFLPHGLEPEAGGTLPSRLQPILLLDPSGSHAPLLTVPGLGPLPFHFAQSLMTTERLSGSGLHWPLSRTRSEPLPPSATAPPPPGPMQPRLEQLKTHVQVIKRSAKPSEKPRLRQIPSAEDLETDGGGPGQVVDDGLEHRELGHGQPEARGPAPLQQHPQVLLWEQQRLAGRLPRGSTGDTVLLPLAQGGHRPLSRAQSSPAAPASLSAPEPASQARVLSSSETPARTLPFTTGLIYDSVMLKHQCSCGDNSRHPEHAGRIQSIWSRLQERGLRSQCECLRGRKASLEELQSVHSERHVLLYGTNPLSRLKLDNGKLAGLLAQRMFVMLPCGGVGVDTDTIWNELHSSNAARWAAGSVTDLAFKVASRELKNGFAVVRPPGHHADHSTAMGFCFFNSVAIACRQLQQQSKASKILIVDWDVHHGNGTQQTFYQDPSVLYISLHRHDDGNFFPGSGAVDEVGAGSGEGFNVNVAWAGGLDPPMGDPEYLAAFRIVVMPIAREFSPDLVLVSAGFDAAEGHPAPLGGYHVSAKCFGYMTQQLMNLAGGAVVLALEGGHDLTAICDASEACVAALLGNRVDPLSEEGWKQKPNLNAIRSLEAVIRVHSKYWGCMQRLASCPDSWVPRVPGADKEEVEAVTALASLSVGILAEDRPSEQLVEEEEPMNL

Histone deacetylase 8 = target: T3, Histone deacetylase 8 (Homo sapiens, UniProt Q9BY41); test: Inhibition of recombinant HDAC8 assessed as inhibition of fluorogenic aminocoumarin release from substrate by trypsin-coupled biochemical assay; method in brief: as §1
T3 sequence (Q9BY41 whole entry): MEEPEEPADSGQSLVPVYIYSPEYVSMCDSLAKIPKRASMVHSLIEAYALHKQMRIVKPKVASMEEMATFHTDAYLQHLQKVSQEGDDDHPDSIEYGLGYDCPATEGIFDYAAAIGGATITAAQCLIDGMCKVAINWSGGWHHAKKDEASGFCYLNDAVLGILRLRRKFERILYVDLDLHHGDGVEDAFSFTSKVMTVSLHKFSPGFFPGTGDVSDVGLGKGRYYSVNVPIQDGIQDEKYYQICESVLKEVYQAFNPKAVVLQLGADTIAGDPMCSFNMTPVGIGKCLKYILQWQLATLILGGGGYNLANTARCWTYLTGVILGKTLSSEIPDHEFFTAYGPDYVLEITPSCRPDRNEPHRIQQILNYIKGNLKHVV

Histone deacetylase 9 = Histone deacetylase 9 (Homo sapiens, UniProt Q9UKV0); test: Inhibition of recombinant HDAC9 assessed as inhibition of fluorogenic aminocoumarin release from substrate by trypsin-coupled biochemical assay; method in brief: as §1
Sequence of Histone deacetylase 9 (Q9UKV0 whole entry): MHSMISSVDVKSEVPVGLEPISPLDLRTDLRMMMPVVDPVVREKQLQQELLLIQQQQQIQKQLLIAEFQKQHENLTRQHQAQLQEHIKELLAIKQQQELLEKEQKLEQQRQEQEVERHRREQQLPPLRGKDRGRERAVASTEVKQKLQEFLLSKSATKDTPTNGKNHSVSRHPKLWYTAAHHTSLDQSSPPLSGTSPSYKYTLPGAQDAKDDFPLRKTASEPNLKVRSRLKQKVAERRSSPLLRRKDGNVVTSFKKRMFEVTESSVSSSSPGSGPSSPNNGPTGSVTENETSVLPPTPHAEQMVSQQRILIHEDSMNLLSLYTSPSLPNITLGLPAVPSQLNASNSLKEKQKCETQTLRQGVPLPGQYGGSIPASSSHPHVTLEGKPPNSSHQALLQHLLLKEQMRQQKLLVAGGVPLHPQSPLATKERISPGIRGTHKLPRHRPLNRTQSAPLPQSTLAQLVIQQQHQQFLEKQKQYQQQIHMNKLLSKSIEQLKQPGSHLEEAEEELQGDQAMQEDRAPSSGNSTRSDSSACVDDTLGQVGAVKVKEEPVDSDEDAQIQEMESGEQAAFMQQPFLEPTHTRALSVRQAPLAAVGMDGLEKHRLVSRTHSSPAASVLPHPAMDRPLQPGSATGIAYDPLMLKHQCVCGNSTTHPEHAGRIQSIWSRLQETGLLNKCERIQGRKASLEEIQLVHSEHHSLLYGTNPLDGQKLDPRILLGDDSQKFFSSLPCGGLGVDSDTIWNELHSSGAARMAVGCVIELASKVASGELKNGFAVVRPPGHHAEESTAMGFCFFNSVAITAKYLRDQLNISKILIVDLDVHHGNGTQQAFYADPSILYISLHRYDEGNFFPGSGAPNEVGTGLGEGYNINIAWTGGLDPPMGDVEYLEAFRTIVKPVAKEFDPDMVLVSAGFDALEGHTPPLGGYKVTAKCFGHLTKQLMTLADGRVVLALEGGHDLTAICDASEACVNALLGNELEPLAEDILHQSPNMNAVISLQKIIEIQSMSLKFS

Sequence of Histone deacetylase 4 (P56524 whole entry): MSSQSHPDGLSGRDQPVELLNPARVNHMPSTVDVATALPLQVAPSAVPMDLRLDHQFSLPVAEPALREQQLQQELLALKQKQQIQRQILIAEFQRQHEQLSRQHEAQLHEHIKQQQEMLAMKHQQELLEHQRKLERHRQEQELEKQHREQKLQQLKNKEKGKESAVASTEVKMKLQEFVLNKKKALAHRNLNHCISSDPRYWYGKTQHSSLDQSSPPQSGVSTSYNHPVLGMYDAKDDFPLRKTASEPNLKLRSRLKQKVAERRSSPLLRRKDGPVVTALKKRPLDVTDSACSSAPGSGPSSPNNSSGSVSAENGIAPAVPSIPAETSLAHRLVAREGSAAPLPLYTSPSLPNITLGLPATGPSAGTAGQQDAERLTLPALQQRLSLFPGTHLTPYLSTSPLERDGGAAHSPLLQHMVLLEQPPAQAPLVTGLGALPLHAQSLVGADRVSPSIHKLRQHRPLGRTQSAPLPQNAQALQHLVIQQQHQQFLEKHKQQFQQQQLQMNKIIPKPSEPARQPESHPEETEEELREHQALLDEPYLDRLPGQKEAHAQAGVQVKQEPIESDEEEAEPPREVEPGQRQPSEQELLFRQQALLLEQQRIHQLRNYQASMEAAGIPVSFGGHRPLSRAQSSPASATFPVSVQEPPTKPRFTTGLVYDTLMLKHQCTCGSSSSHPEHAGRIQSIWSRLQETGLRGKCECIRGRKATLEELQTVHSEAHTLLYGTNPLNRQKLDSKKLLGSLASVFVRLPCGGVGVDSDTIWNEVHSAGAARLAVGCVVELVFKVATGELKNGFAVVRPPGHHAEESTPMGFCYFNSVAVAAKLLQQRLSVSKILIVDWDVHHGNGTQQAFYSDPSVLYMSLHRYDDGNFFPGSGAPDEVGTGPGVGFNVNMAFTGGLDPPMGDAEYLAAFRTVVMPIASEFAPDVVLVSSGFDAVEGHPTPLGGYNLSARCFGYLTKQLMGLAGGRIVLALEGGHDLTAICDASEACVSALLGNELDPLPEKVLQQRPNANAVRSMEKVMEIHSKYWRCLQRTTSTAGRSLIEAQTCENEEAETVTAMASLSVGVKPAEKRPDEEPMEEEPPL
Sequence of Histone deacetylase 5 (Q9UQL6 whole entry): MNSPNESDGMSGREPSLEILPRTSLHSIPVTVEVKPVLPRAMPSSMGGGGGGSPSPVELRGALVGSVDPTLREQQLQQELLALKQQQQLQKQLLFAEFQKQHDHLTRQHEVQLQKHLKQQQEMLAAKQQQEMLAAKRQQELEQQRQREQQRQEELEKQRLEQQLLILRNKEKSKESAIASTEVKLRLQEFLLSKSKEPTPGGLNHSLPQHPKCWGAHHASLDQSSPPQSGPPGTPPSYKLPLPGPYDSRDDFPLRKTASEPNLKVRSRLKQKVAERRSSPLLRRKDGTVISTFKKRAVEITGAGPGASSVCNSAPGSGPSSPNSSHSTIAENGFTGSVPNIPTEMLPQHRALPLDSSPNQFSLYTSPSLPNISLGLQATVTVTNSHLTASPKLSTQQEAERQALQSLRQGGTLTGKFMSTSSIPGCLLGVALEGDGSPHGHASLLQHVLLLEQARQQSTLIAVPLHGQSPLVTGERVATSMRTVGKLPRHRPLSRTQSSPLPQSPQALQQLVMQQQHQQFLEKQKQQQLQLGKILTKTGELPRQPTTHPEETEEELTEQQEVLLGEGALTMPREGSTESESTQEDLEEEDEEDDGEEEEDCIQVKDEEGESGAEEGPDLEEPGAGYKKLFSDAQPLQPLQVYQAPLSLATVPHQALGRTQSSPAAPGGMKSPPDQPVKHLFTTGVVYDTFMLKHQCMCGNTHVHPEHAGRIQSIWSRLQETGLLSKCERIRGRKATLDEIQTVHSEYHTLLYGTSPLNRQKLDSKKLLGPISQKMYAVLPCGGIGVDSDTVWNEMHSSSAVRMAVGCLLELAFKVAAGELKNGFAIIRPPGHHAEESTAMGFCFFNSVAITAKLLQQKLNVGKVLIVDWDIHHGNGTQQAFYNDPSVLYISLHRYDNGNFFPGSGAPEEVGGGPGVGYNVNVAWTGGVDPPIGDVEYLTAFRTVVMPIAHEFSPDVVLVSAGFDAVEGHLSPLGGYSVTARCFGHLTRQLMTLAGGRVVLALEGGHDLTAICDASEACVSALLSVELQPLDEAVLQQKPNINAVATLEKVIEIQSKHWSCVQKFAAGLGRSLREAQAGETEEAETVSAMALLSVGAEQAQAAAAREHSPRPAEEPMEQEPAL
Sequence of Histone deacetylase 1 (Q13547 whole entry): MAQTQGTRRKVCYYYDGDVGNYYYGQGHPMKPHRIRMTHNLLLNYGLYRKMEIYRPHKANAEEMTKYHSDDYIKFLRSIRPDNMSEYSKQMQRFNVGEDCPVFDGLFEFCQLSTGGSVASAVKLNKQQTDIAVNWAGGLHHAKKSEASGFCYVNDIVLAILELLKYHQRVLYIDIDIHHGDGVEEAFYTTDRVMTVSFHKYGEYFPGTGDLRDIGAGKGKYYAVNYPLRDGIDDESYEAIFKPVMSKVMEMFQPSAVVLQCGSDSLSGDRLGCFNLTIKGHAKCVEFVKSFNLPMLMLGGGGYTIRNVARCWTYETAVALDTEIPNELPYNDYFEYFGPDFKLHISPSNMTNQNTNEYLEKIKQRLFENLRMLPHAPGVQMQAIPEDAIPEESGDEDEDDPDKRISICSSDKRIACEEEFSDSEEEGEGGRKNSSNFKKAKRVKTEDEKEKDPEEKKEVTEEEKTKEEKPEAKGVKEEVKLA
Sequence of Histone deacetylase 3 (O15379 whole entry): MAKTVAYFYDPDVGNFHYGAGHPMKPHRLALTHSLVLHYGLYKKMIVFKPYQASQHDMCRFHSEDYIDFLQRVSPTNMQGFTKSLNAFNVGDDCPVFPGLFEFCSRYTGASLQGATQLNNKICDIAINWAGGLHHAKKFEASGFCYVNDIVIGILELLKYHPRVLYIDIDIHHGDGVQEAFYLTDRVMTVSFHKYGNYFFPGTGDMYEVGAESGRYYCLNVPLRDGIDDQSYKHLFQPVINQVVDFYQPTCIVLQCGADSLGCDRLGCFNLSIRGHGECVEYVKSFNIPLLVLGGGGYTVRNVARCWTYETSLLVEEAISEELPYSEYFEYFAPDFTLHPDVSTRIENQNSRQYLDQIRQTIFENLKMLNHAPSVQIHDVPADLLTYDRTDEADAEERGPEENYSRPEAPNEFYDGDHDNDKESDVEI
Sequence of Histone deacetylase 2 (Q92769 whole entry): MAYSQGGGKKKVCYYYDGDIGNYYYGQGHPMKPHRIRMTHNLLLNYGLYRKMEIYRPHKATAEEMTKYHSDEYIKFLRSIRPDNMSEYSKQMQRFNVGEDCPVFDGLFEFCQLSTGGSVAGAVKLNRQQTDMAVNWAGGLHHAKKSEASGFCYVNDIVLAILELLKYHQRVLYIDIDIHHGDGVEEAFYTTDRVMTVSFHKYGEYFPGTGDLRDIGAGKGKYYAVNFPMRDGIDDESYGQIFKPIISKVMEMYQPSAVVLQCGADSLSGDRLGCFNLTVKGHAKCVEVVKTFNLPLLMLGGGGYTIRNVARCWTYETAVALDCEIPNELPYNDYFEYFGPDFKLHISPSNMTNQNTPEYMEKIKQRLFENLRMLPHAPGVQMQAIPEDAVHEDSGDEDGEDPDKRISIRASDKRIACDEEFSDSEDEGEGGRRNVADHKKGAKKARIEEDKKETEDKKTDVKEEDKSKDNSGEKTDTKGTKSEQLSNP

| SMILES | IC50 (Histone deacetylase 1) | IC50 (Histone deacetylase 2) | IC50 (Histone deacetylase 3) | IC50 (Histone deacetylase 4) | IC50 (Histone deacetylase 5) | IC50 [1] | IC50 (Histone deacetylase 7) | IC50 (Histone deacetylase 8) | IC50 (Histone deacetylase 9) |
| --- | --- | --- | --- | --- | --- | --- | --- | --- | --- |
| COc1cc(C)nc(SCC(=O)c2ccc(NC(C)=O)cc2)n1 | > 100 µM | > 100 µM | > 100 µM | > 100 µM | > 100 µM | > 100 µM | > 100 µM | > 100 µM | > 100 µM |
| Cc1cc(O)nc(SCC(=O)c2ccc(O)c(O)c2)n1 | > 100 µM | > 100 µM | > 100 µM | > 100 µM | > 100 µM | 16.7 µM | > 100 µM | > 100 µM | > 100 µM |
| CC(=O)CSc1nc(C)cc(=O)[nH]1 | > 100 µM | > 100 µM | > 100 µM | > 100 µM | > 100 µM | > 100 µM | > 100 µM | > 100 µM | > 100 µM |
| COc1ccc(C(=O)CSc2nc(C)cc(O)n2)cc1 | > 100 µM | > 100 µM | > 100 µM | > 100 µM | > 100 µM | 60.9 µM | > 100 µM | > 100 µM | > 100 µM |
| Cc1cc(=O)[nH]c(SCC(=O)c2ccc(C(C)(C)C)cc2)n1 | > 100 µM | > 100 µM | > 100 µM | > 100 µM | 94.3 µM | > 100 µM | > 100 µM | > 100 µM | > 100 µM |
| CC(=O)Nc1ccc(C(=O)CSc2nccc(C)n2)cc1 | > 100 µM | > 100 µM | > 100 µM | > 100 µM | > 100 µM | > 100 µM | > 100 µM | > 100 µM | > 100 µM |
| Cc1cc(=O)[nH]c(SCC(=O)NCCCCc2ccccc2)n1 | > 100 µM | > 100 µM | > 100 µM | > 100 µM | > 100 µM | > 100 µM | > 100 µM | > 100 µM | > 100 µM |
| CC(=O)Nc1ccc(CSc2nc(C)cc(O)n2)cc1 | > 100 µM | > 100 µM | > 100 µM | > 100 µM | > 100 µM | > 100 µM | > 100 µM | > 100 µM | > 100 µM |
| Cc1cc(O)nc(SCC(=O)NCCc2ccccc2)n1 | > 100 µM | > 100 µM | > 100 µM | > 100 µM | > 100 µM | > 100 µM | > 100 µM | > 100 µM | > 100 µM |
| CCOC(=O)CC(=O)CSc1nc(C)cc(O)n1 | 77.2 µM | 69.3 µM | 40 µM | > 100 µM | 48.6 µM | 7.2 µM | > 100 µM | > 100 µM | > 100 µM |
| Cc1cc(=O)[nH]c(SCC(=O)c2ccc(NC(=O)c3ccccc3)cc2)n1 | > 100 µM | > 100 µM | > 100 µM | > 100 µM | > 100 µM | 10.8 µM | > 100 µM | > 100 µM | > 100 µM |
| CC(=O)Nc1ccc(C(=O)CSc2nc(C)cc(C)n2)cc1 | > 100 µM | > 100 µM | > 100 µM | > 100 µM | > 100 µM | > 100 µM | > 100 µM | > 100 µM | > 100 µM |
| COC(=O)CSc1nc(C)cc(=O)[nH]1 | > 100 µM | > 100 µM | > 100 µM | > 100 µM | > 100 µM | > 100 µM | > 100 µM | > 100 µM | > 100 µM |
| Cc1cc(O)nc(SCC(=O)C(C)(C)C)n1 | > 100 µM | > 100 µM | > 100 µM | > 100 µM | > 100 µM | > 100 µM | > 100 µM | > 100 µM | > 100 µM |
| Cc1cc(=O)[nH]c(SCC(=O)NCCCCCCc2ccccc2)n1 | > 100 µM | > 100 µM | > 100 µM | > 100 µM | > 100 µM | > 100 µM | > 100 µM | > 100 µM | > 100 µM |
| Cc1cc(=O)[nH]c(SCC(=O)c2ccc3c(c2)OCCO3)n1 | > 100 µM | > 100 µM | > 100 µM | > 100 µM | > 100 µM | > 100 µM | > 100 µM | > 100 µM | > 100 µM |
| CC(=O)Nc1ccc(C(=O)COc2nc(C)cc(O)n2)cc1 | > 100 µM | > 100 µM | > 100 µM | 54.2 µM | 16.7 µM | 88 µM |  | > 100 µM | 11.7 µM |
| Cc1cc(=O)[nH]c(SCC(=O)c2ccc(O)cc2)n1 | > 100 µM | > 100 µM | > 100 µM | > 100 µM | > 100 µM | 40.1 µM | > 100 µM | > 100 µM | > 100 µM |
| Cc1cc(O)nc(SCC(=O)c2ccccc2)n1 | > 100 µM | > 100 µM | > 100 µM | > 100 µM | > 100 µM | > 100 µM | 13.7 µM | > 100 µM | > 100 µM |
